Test results: ChEMBL document CHEMBL1128473, “[(Biaryloxy)alkyl]isoxazoles: picornavirus inhibitors” (J Med Chem, 1995)
In brackets after ≈: the same amount, converted by molar mass.

System: Human rhinovirus sp.
Assay: Concentration inhibiting 50% of the serotypes tested to 50% of the viral concentration of untreated controls following 72 hr of exposure
Assay type: functional
Summary of the method: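 Tissue culture infectious dose (TCID50) assay against a panel of 10 human rhinovirus serotypes. For each serotype, the viral concentration was compared with untreated controls after 72 h of compound exposure. MIC50 is the compound concentration at which half of the serotypes tested are reduced to 50% of the untreated-control viral concentration.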

MIC50 | SMILES
0.44 µM (≈ 0.148 µg/mL) | Cc1cc(CCCOc2c(C)cc(-c3cccc(O)c3)cc2C)on1
> 8.9 µM | Cc1cc(CCCOc2c(C)cc(-c3cccc(C#N)c3)cc2C)on1
0.11 µM (≈ 0.0373 µg/mL) | Cc1cc(CCCOc2c(C)cc(-c3ccccc3F)cc2C)on1
